Measurements reported in ChEMBL document CHEMBL1128383, “Potent, orally active, competitive N-methyl-D-aspartate (NMDA) receptor antagonists are substrates for a neutral amino acid uptake system in Chinese hamster ovary cells” (J Med Chem, 1995).
pIC50: −log10 of the molar value.

Tests used:
[1] = molecular target: Glutamate NMDA receptor; experiment: Inhibition of NMDA receptor binding affinity in rat brain synaptosomal membrane was determined by [3H]-CGP- 39653 as radioligand; format: cell membranes
Procedure, shortened: (§1)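 Displacement of the named radioligand from rat cortex synaptosomal membranes, following previously reported procedures. IC50 values are means of at least two experiments, each run in triplicate.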

[2] = molecular target: Glutamate NMDA receptor; experiment: (§2) Inhibition of NMDA receptor binding affinity in rat brain synaptosomal membrane using [3H]glutamate as radioligand; format: cell membranes
Procedure, shortened: (§3)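 Displacement of radioligand ([3H]glutamate, [3H]glycine or [3H]CGP 39653) from rat cortex synaptosomal membranes. IC50 values are means of at least two experiments, each run in triplicate.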

[3] = Therapeutic index(TI) expressed as ratio of ataxia ED50 to the MES ED50 was determined; settings: read-out: TI
[4] = molecular target: Glutamate NMDA receptor; experiment: (§4) Inhibition of NMDA receptor binding affinity in rat brain synaptosomal membrane by using [3H]glycine as radioligand; format: cell membranes; procedure, shortened: as §1
[5] = molecular target: T1, Glutamate NMDA receptor (Rattus norvegicus) (UniProt P35439+Q00959+Q00960+Q00961+Q62645+Q8VHN2+Q9R1M7); experiment: (§5) Inhibition of receptor binding affinity in rat brain synaptosomal membrane was determined by [3H]-CGP- 39653 as radioligand; format: cell membranes; settings: concentration not given here; procedure, shortened: as §3
[6] = molecular target: T1, Glutamate NMDA receptor (Rattus norvegicus); experiment: Inhibition of NMDA receptor binding in rat brain synaptosomal membrane using [3H]glutamate as radioligand; format: cell membranes; settings: concentration not given here; procedure, shortened: as §3
[7] = molecular target: T1, Glutamate NMDA receptor (Rattus norvegicus); experiment: as §4; format: cell membranes; settings: concentration not given here; procedure, shortened: as §3
[8] = molecular target: T1, Glutamate NMDA receptor (Rattus norvegicus); experiment: as §2; format: cell membranes; settings: concentration not given here; procedure, shortened: as §3
[9] = molecular target: T1, Glutamate NMDA receptor (Rattus norvegicus); experiment: (§6) Inhibition of NMDA receptor binding affinity in rat brain synaptosomal membrane using [3H]glycine as radioligand; format: cell membranes; settings: concentration not given here; procedure, shortened: as §3
[10] = test system: Mus musculus; experiment: Maximal electroshock (MES) results in mice by iv administration of 3 mg/kg expressed as number of animals protected by total 5 animals tested after 2 hr was reported; format: functional
Procedure, shortened: (§7)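 Adult male CF-1 mice (18–24 g) dosed iv, mg/kg. At 15 min, 1 h and 2 h after dosing, a 60 Hz sinusoidal current (50 mA base to peak, 0.2 s) is applied through corneal electrodes smeared with electrolyte jelly. Protection means no tonic hindlimb extension. Ataxia is scored by inverted screen. Data are expressed as animals affected per animals tested, 5 per group.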

[11] = test system: Mus musculus; experiment: Maximal electroshock (MES) results in mice by iv administration of 10 mg/kg expressed as number of animals with ataxia total 5 animals tested after 15 min was reported; format: functional; procedure, shortened: as §7
[12] = molecular target: Glutamate NMDA receptor; experiment: as §5; format: cell membranes; procedure, shortened: as §3
[13] = test system: Mus musculus; experiment: Maximal electroshock (MES) results in mice by iv administration of 10 mg/kg expressed as number of animals protected by total 5 animals tested after 2 hr was reported; format: functional; procedure, shortened: as §7
[14] = test system: Mus musculus; experiment: Maximal electroshock (MES) results in mice by iv administration of 3 mg/kg expressed as number of animals with ataxia by total 5 animals tested after 15 min was reported; format: functional; procedure, shortened: as §7
[15] = test system: Mus musculus; experiment: Maximal electroshock (MES) results in mice by iv administration of 3 mg/kg expressed as number of animals protected by total 5 animals tested after 15 min was reported; format: functional; procedure, shortened: as §7
[16] = test system: Mus musculus; experiment: Maximal electroshock (MES) results in mice by iv administration of 10 mg/kg expressed as number of animals with ataxia total 5 animals tested after 1 hr was reported; format: functional; procedure, shortened: as §7
[17] = test system: Mus musculus; experiment: Maximal electroshock (MES) results in mice by iv administration of 3 mg/kg expressed as number of animals with ataxia by total 5 animals tested after 1 hr was reported; format: functional; procedure, shortened: as §7
[18] = test system: Mus musculus; experiment: Maximal electroshock (MES) results in mice by iv administration of 10 mg/kg expressed as number of animals protected by total 5 animals tested after 1 hr was reported; format: functional; procedure, shortened: as §7
[19] = molecular target: Glutamate NMDA receptor; experiment: as §6; format: cell membranes; procedure, shortened: as §3
[20] = test system: Mus musculus; experiment: Maximal electroshock (MES) results in mice by iv administration of 3 mg/kg expressed as number of animals with ataxia total 5 animals tested after 2 hr was reported; format: functional; procedure, shortened: as §7
[21] = test system: Mus musculus; experiment: Maximal electroshock (MES) results in mice by iv administration of 10 mg/kg expressed as number of animals with ataxia total 5 animals tested after 2 hr was reported; format: functional; procedure, shortened: as §7
[22] = molecular target: Glutamate NMDA receptor; experiment: Inhibition of receptor binding affinity in […] measured using LDH release
Procedure, shortened: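 Neuronal cell-culture excitotoxicity assay. Cell death is induced by a 5 min application of 100 μM NMDA and read out as lactate dehydrogenase release. The value is the compound concentration needed to prevent cell death.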

[23] = test system: Mus musculus; experiment: Maximal electroshock (MES) results in mice by iv administration of 10 mg/kg expressed as number of animals protected by total 5 animals tested after 15 min was reported; format: functional; procedure, shortened: as §7
[24] = test system: Mus musculus; experiment: Maximal electroshock (MES) results in mice by iv administration of 3 mg/kg expressed as number of animals protected by total 5 animals tested after 1 hr was reported; format: functional; procedure, shortened: as §7

In the case of O=C(O)C1CN(CCCP(=O)(O)O)CCN1 (stereo not drawn), the pIC50 [1] was 6.83, the pIC50 [2] was 6.08 and the selectivity ratio [3] was 2.21. For the same compound, the pIC50 [4] was < 3.70.

In the case of O=P(O)(O)Cc1cc(CP(=O)(O)O)cc(-c2ccccc2)c1, the inhibition [5] was 86%, the inhibition [6] was 80% and the inhibition [7] was 100%.

For N[C@@H](Cc1cccc(-c2ccccc2)c1)C(=O)O, the inhibition [5] was 52%, the inhibition [8] was 58% and the inhibition [9] was 52%.

N[C@@H](Cc1cc(CP(=O)(O)O)cc(-c2ccccc2)c1)C(=O)O showed a Protected [10] of 1, an Ataxia [11] of 0 and a pIC50 [12] of 7.06. For the same compound, the Protected [13] was 3, the Ataxia [14] was 0 and the Protected [15] was 1. The Ataxia [16] was 1, the Ataxia [17] was 0 and the Protected [18] was 4. It also gave a pIC50 [19] of 3.65, a pIC50 [2] of 6.89 and an Ataxia [20] of 0. For the same compound, the Ataxia [21] was 0, the pIC50 [22] was 6.00 and the Protected [23] was 5. It also gave a Protected [24] of 0.

N[C@H](Cc1cc(CP(=O)(O)O)cc(-c2ccc3ccccc3c2)c1)C(=O)O gave a pIC50 [12] of 6.23 and a pIC50 [2] of 6.19.
